# Screens from PubChem BioAssay.
# OX1R antag-1: OX1R (HCRTR1) antagonists, primary screen, fluorescence, CHO/OX1R cells, Fluo-8 calcium, orexin A; Orexin/Hypocretin receptor type 1 (Homo sapiens), O43613; Fluo-8 calcium fluorescence; inhibition, % at 5 µM; hit rate 0.43% among 330,000; AID 434989, 2010;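 active = inhibition above its plate's threshold, mean inhibition of all tested compounds on the plate plus 3 SD, cut at about 37% in these data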;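 note: 0% = orexin A challenge wells and 100% = SB-334867-A antagonist wells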
# V1R ag counter: agonists of human V1a receptor, primary screen, counter-screen for OXTR agonist project, fluorescence, CHO-V1R cells; activation, % at 3 µM; Fluo-8 calcium fluorescence, agonist mode; 0% DMSO, 100% 3 nM vasopressin; hit rate 0.25% among 320,000; AID 2797, 2010; Vasopressin V1a receptor (Homo sapiens), P37288;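 active = activation above the mean activation of all tested compounds plus 3 SD, per screening run, cut at about 20% in these data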;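 note: signal is peak over basal fluorescence ratio across a 100 second FLIPR read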
# OXTR agonist: human OXTR agonists, primary screen, fluorescence, CHO-OTR cells, Fluo-8 calcium | Oxytocin receptor (Homo sapiens), P30559 | Fluo-8 calcium fluorescence; normalized: DMSO 0%, oxytocin 100% | activation, % at 3 µM | hit rate 0.32% among 320,000 | AID 2435, 2010;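 active = activation above the mean of all tested compounds plus 3 SD, cutoff set per screening run, cut at about 20% in these data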;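 note: peak over basal fluorescence ratio from a 100 s FLIPR kinetic read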
# Target sequence (P30559 whole entry, looked up): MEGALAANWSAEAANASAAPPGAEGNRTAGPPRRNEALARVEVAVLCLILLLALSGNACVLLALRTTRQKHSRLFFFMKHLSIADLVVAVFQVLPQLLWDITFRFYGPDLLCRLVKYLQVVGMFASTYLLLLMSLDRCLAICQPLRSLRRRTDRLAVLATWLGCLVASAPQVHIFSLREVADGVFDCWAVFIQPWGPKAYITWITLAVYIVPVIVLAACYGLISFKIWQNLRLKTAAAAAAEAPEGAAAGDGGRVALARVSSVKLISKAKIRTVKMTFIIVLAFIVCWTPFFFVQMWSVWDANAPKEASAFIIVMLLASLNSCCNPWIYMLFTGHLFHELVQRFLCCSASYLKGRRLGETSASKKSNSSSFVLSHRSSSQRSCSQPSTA
# OX1R antag-2: antagonists of human orexin 1 receptor (OX1R); Orexin/Hypocretin receptor type 1 (Homo sapiens), O43613; OX1R-expressing cells, FRET antagonist read-out; inhibition, % at 6.6 µM; hit rate 1.8% among 330,000; AID 485270, 2010; in the data active = inhibition mostly above about 38%, no sharp cut-off; inactive = mostly below about 40%;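 note: 0% = agonist challenge alone and 100% = reference antagonist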
# OXTR potentiate: human OXTR potentiators, primary screen, fluorescence, CHO-OTR cells, Fluo-8 calcium; Fluo-8 calcium fluorescence, potentiator mode; 0% = oxytocin EC15, 100% = EC100; activation, % at 3 µM; hit rate 0.061% among 320,000; AID 2445, 2010;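 active = activation above that plate's cutoff, the mean activation of tested compounds plus 3 SD, cut at about 6.6% in these data, passing the limit was not always enough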;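 note: 100% uses oxytocin at 75 nM as the full agonist control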
#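 assay system = CHO-OTR cells, human receptor | schedule = compound 6 min at room temperature before oxytocin, 100 s read | detection = Fluo-8 intracellular calcium fluorescence, ex 470-495, em 515-575 nm | evaluation = normalized max/min fluorescence ratio, % activation | control set = EC15 oxytocin alone as 0%, 75 nM oxytocin (EC100) as 100%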
# CHO parental Ca: ATP-evoked calcium signal inhibitors, parental CHO, primary screen, counter-screen for OX1R antagonist project, cell-based, fluorescence, Fluo-8 calcium dye; parental CHO-K1, ATP-induced calcium, Fluo-8 fluorescence; inhibition, % at 5.6 µM; hit rate 0.63% among 330,000; AID 463079, 2010;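 active = inhibition above that plate's mean sample inhibition plus 3 SD, cut at about 26% in these data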;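 note: 0% = ATP-challenged DMSO wells and 100% = DMSO wells without ATP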
#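 Material: parental CHO cells / Compound: single nominal dose of 5.6 µM per compound / Signal: Fluo-8 fluorescence / Replicates: singlicate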
# * = called active by the depositor. In the library only some 2.7% were active in any assay of this set; here they are far more common.
SMILES,OX1R antag-1,V1R ag counter,OXTR agonist,OX1R antag-2,OXTR potentiate,CHO parental Ca
Cc1cccc(OCC(=O)Nc2nc3ccc([N+](=O)[O-])cc3s2)c1C,2,4,4,14,-12,5
COCCNc1nc(-c2ccccc2)nc2ccccc12,-7,0,0,46*,-15,-28
COc1ccc(-c2cc(-c3ccccc3)nc(=O)[nH]2)cc1,-3,1,-1,18,-4,-15
Nc1ccc2c3c(cccc13)CC2,71*,46*,46*,13,-8,60*
O=[N+]([O-])c1ccc(NC2CCN(Cc3ccccc3)CC2)c([N+](=O)[O-])c1,-30,2,1,32,-3,-16
CC1CCN(C(=O)Cn2c3ccccc3c3nc4n(c(=O)c32)CCCS4)CC1,-20,0,-1,26,-5,-16
C=CCN(CC=C)C(=O)C(=O)c1ccn(-c2c(C)csc2C(=O)OC)c1,-32,0,-1,14,2,-14
O=C(O)CCn1c(SCc2cccc3ccccc23)nc2ccccc21,-26,0,-1,68*,-4,-8
O=C(NC1CCCCC1)C1CCCN(S(=O)(=O)c2cccc3cccnc23)C1 (stereo unspecified),-22,0,-1,17,-3,-14
Cc1nn(C(C)(C)C)c(OC(=O)c2ccc(Br)o2)c1Sc1ccccc1,-19,0,1,38*,-3,-24
CCOC(=O)c1c(C)[nH]c(C)c1C(=O)COc1ncnc2cc([N+](=O)[O-])ccc12,-40,0,-2,75*,-6,-20
O=C(c1cc(COc2cccc(C(F)(F)F)c2)on1)N1CCC(Oc2cccnc2)CC1,11,14,9,6,-14,39*
CN(C(=O)COC(=O)c1cc2ccccc2oc1=O)C1CCCCC1,-20,1,0,28*,-1,-10
CC(C)C(=O)N1CCN(c2ccccc2NC(=O)c2ccc([N+](=O)[O-])o2)CC1,-24,5,1,61*,-16,-22
CN(C)P(=O)(Nc1cccc2ccccc12)Nc1cccc2ccccc12,32,1,-1,59*,-7,-8
O=C(CN1CCN(C(=O)c2cncn2-c2ccccc2)CC1)Nc1ccccc1Cl,-8,1,7,-2,-8,-10
N=c1c(C(=O)NC2CCCCC2)cc2c(=O)n3ccccc3nc2n1Cc1ccco1,-9,0,-1,45,-4,1
Cc1cc(N)n(Cc2ccc(Cl)cc2)n1,-5,0,0,39*,-5,-32
Cc1ccccc1C(=O)NNC(=S)NC(=O)c1ccccc1,24,40*,53*,-1,-9,-2
O=S(=O)(NCC1CCCO1)c1ccccc1F (stereo unspecified),-20,0,1,15,-1,-17
COc1cccc(NC(=O)CN(C)C(C)C(=O)NC(=O)NC2CCCCC2)c1 (stereo unspecified),-29,1,-1,5,0,-21
CN(C)CCCN1C(=O)c2cccc3c([N+](=O)[O-])ccc(c23)C1=O,21,0,1,68*,-2,18
Cc1cc(SCC(=O)N/N=C/c2ccc(O)cc2O)nc2ccccc12,-4,9,10,50*,-21,12
O=C(Nc1ccccc1C(=O)N/N=C/c1ccncc1)c1ccccc1,-25,0,0,7,4,-15
CCOC(=O)/C(=C\c1ccc([N+](=O)[O-])o1)NC(=O)c1ccccc1,-27,2,1,43*,3,-17
SMILES,OX1R antag-1,V1R ag counter,OXTR agonist,OX1R antag-2,OXTR potentiate,CHO parental Ca
CC1CSC(N(C(=O)c2ccc(S(C)(=O)=O)cc2)c2ccc(Cl)cc2)=N1 (stereo unspecified),-14,13,-2,16,-10,-23
Cc1nc2ccc(NS(=O)(=O)c3ccc(F)cc3F)cc2s1,9,7,8,6,-12,-18
O=C1Nc2ccccc2O/C1=C\c1ccccc1Br,4,0,-1,45*,-16,-16
Cc1cc(N)n2ncc(-c3ccccc3)c2n1,1,2,2,56,-13,-8
CN(C)S(=O)(=O)c1cccc(CSCc2cccc(S(=O)(=O)N(C)C)c2)c1,6,11,19,27,-22,46*
C[C@@H](C(=O)NCc1c(F)cccc1Cl)N1C(=O)N2CCc3c([nH]c4ccccc34)[C@@]2(C)C1=O,22,3,0,67*,-5,-7
Cn1c(CC(=O)NNC(=O)c2ccccc2[N+](=O)[O-])nc2ccccc21,2,1,1,3,-1,-11
O=C(CSc1nnnn1-c1ccc2c(c1)OCCO2)N1CCN(C(=O)c2ccco2)CC1,-25,0,0,4,-4,-8
CN1CCN(C(=O)c2cc(Cl)ccc2NC(=O)c2ccc(Cl)cc2Cl)CC1,-12,0,-1,-1,-10,1
O=C(c1cc2ccc([N+](=O)[O-])cc2oc1=O)N1CCOCC1,-1,1,1,57*,-5,-7
CCOC(=O)c1ccccc1NC(=O)c1cccc([N+](=O)[O-])c1,-39,1,-3,14,-11,-8
O=C(Nc1cccn(Cc2c(Cl)cccc2Cl)c1=O)c1c(Cl)cccc1Cl,8,3,2,56*,-21,3
Fc1ccc(C(CCCn2nnc(-c3cccnc3)n2)c2ccc(F)cc2)cc1,48*,3,-1,41,-19,35*
CCn1c(SCC(=O)Nc2ccc(N3CCOCC3)cc2)nnc1C1CC1,-12,0,0,10,-2,-18
COC(=O)c1ccccc1S(=O)(=O)N(CCCO)Cc1cc2c(C)ccc(C)c2[nH]c1=O,-6,0,2,46*,-5,-16
COc1ccc(/C=C/C(=O)Nc2ccc3c(c2)CCC3)cc1OC,22,-1,-2,73*,-8,-24
O=[N+]([O-])c1ccc(S(=O)(=O)NCCN2CCOCC2)cc1,-28,1,1,43*,-6,8
O=C1/C(=C/c2cccc([N+](=O)[O-])c2)Oc2cc(O)ccc21,14,12,13,29*,-20,1
Cc1cccc(/C=N/NC(=O)c2cc(C)nc3ccccc23)n1,-8,0,-1,37,-12,-10
